Rows were chosen to be rich in hits. Some 4.5% of all compounds tested hit in one or more screens of this group.
MrgX1 ag = agonists of human MrgX1 receptor. Q96LB2. MrgX1-HEK293 cells, Fluo-4 calcium fluorescence, agonist mode; active compounds read high. B-score at 10 µM. actives 0.44% (n = 310,000). AID 588627;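 active = calcium response B-score plate-corrected fluorescence ratio at least 3 library SD, with starting fluorescence B-score inside 5 SD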
Target sequence (Q96LB2 whole entry, looked up): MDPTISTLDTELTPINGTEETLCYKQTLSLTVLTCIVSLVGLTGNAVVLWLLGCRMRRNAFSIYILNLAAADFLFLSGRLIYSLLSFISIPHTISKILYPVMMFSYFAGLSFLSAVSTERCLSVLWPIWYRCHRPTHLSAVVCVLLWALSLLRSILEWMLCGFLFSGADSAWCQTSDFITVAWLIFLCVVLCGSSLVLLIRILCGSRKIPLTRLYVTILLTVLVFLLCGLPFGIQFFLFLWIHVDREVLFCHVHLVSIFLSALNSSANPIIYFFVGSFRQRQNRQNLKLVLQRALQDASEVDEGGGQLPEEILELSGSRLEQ
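Material: HEK293 cells stably expressing human MrgX1 receptor | Quantity: 15,000 cells per well | Times: Cells plated overnight, dye loaded 0.5 h 37 °C, 0.5 h room temperature | Measured by: Kinetic Fluo-4 NW fluorescence of intracellular calcium | Control set: Positive and negative controls per plate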
PHOSPHO1 block = inhibitors of human PHOSPHO1 phosphatase | Q8TCT1 | recombinant PHOSPHO1, absorbance phosphatase assay | inhibition, % at 13.3 µM | actives 1.1% (n = 290,000) | AID 1565; in the data active = inhibition above about 60%
Target sequence (Q8TCT1 whole entry, looked up): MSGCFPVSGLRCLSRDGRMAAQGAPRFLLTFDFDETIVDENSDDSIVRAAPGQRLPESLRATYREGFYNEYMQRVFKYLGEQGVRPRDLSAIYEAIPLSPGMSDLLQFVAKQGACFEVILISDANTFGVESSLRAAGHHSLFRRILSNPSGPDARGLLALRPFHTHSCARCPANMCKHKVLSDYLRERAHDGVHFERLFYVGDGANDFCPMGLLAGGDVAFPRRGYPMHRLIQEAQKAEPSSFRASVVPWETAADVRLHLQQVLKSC
RGS4 act = potentiators or activators of RGS4; HEK293 M3R/inducible RGS4, carbachol calcium flux Fluo4; active compounds read low; B-score at 10 µM; actives 0.92% (n = 310,000);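 active = B-score of the integrated calcium signal more than 4 SD below the library mean, with starting fluorescence not abnormally high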;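 also: negative B-score means reduced calcium response which marks RGS4 activation or potentiation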
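System: HEK293 FlpIn-TREx cells, stable M3R, doxycycline-inducible RGS4. Timing: overnight RGS4 induction, 30 min dye load 37 °C, 20 min compound RT. Also added: carbachol, ECmax concentration. Measured by: Fluo4 fluorescence kinetic imaging of calcium. Evaluation: integrated calcium ratio converted to B score.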
RGS4 inh = inhibitors of human RGS4; P49798; HEK293 M3R/RGS4 inducible, Fluo-4 calcium flux; active compounds read high; triggered by carbachol at its EC20; B-score at 10 µM; actives 0.45% (n = 310,000); AID 463165;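 active = B-score, a plate-corrected calcium signal, over three deviations above library mean, with baseline fluorescence within five deviations of library mean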;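 also: RGS4 expression induced by doxycycline in cells with stable M3 receptor; B-score is computed from the integrated fluorescence ratio over baseline after carbachol; higher B-score means a larger calcium signal and so more RGS4 inhibition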
MrgX1 allo act = allosterically activates human MrgX1 receptor signaling; actives 0.63% (n = 310,000); Q96LB2; B-score at 10 µM; MrgX1-HEK293, Fluo-4 calcium flux, FDSS; active compounds read high; AID 588675;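 active = plate-corrected calcium response at least 3 library SD above typical, normal starting fluorescence, not activating the receptor alone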;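 also: compound read alongside a low EC10 to EC30 dose of BAM8-22 agonist; peak minus trough fluorescence over baseline measured at the second addition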
MrgX1 antag = antagonists of human MrgX1 receptor; MRGX1-HEK293 calcium flux, Fluo-4, BAM8-22 antagonism; active compounds read low; B-score at 10 µM; actives 1.3% (n = 310,000);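 active = calcium-response B-score plate-corrected more than 3 library SD below zero, starting fluorescence within 5 deviations, no agonist response on first addition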;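 also: peak minus trough fluorescence over baseline after final BAM8-22 challenge near maximal dose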
Numbers without * were called inactive; i = inactive; / = no result given.

SMILES | MrgX1 ag | PHOSPHO1 block | RGS4 act | RGS4 inh | MrgX1 allo act | MrgX1 antag
O=C(NC(=S)N1CCCCCC1)c1ccc(Cl)cc1Cl | i | 28.2 | i | i | i | i
Cc1cnc(NC(=O)c2ccc3c(c2)C(=O)N(Cc2cccnc2)C3=O)s1 | i | 62.8* | i | i | i | i
O=C(c1ccccc1)c1c2c(cc3sc4ccccc4[n+]13)-c1cccc3cccc-2c13 | i | -0.3 | / | / | i | -8.81*
Cc1ccc(O)c(C(=O)c2cc(C#N)c(=O)n(-c3nccs3)c2)c1 | 52.8* | 10.9 | i | i | i | i
Cc1cc(C)nc(SCc2nnc(SCC(N)=O)o2)n1 | i | 14.7 | i | i | i | i
Cc1cccc(C(=O)Oc2ccc(/C=N/NC(=O)c3cc(O)cc(O)c3)cc2)c1 | i | 1.0 | -10.2* | i | i | i
C/C(=C\C(=O)c1ccc(Br)cc1)Nc1ccc(Cl)cc1 | i | -3.4 | -7.16* | i | i | i
Cc1ccccc1Cc1c(C)nc2nc(SCC(=O)NCc3ccco3)nn2c1C | i | 28.5 | i | i | i | i
CC(=O)Nc1sc2c(c1-c1nc3ccccc3s1)CCN(C(C)C)C2 | 27.5* | 27.7 | / | / | i | i
Cc1ccc2[nH]c(=O)c(C(c3nnnn3CC3CCCO3)N3CCCc4ccccc43)cc2c1 (stereo not drawn) | i | 85.5* | i | i | i | i
Cc1ccc(N2CC(C(=O)NCCN3CCOCC3)CC2=O)cc1C (stereo not drawn) | i | 31.9 | i | i | i | i
Cn1c(N)c(C(=O)COC(=O)CCC2CCCCC2)c(=O)n(C)c1=O | i | 20.5 | i | i | i | i
CCOC(=O)c1cc(N)cc([N+](=O)[O-])c1 | i | -1.5 | i | i | i | i
CCCCC1=CC2=C(c3ccco3)C(=O)C(C)(OC(=O)c3ccc(OC)cc3)C(=O)C2=CN1Cc1ccc(OC)cc1 (stereo not drawn) | / | 22.1 | i | i | / | /
Cc1cccc(-n2cc(CN3CCN(Cc4nccn4C)CC3)c(-c3cccc(F)c3)n2)c1 | i | 61.1* | i | i | i | i
Cn1c(C(=O)OC(C(=O)NCc2ccco2)c2ccncc2)cc2sccc21 (stereo not drawn) | i | 14.5 | i | i | i | -4.65*
COc1ccc(NC(=O)c2cccnc2SC)cc1S(=O)(=O)N1CCCCC1 | i | -5.2 | i | i | i | i
Cc1ccc(CN2CCN(C(=O)C3CCCO3)CC2)cc1 (stereo not drawn) | i | 7.1 | i | i | i | i
CC1=C(SCCC#N)S/C(=C2\SC(C)=C(SCCC#N)S2)S1 | i | 95.2* | i | i | i | -5.25*
Cc1noc(C(=O)N2CCN(c3ccccc3)CC2)c1Cl | i | -0.5 | i | i | i | i
Nc1ncnc(NNC(=O)CNC(=O)c2c(F)cccc2Cl)c1[N+](=O)[O-] | i | 44.0 | i | i | i | i
CCOC(=O)C1=NN(C(=O)c2cccc(Br)c2)C(O)(C(C)(C)C)C1 (stereo not drawn) | 95.8* | -1.3 | i | i | i | i
Cc1cc(OC(=O)c2ccccc2Br)cc(=O)n1C | i | 58.0 | i | i | 10.5* | i
CN(C)CCCN1C(=O)c2cccc3c([N+](=O)[O-])ccc(c23)C1=O | i | 7.2 | / | / | i | -9.42*
CC(OC(=O)C1CSC2(c3ccc(F)cc3)CCC(=O)N12)C(=O)NC(N)=O (stereo not drawn) | i | 32.0 | i | i | i | i
SMILES | MrgX1 ag | PHOSPHO1 block | RGS4 act | RGS4 inh | MrgX1 allo act | MrgX1 antag
CCCOC(=O)c1ccc(NC(=O)C2C3C=CC(O3)C2C(=O)O)cc1 (stereo not drawn) | i | -19.3 | i | i | 7.93* | i
Cc1ccc(/C=C2/C(=O)ON=C2c2ccccc2)o1 | 42.6* | 12.2 | i | i | i | i
COc1ccccc1NS(=O)(=O)c1cc(NC(=O)Nc2cccc(C)c2)ccc1N1CCCCC1 | i | 24.4 | i | i | i | i
CCOC(=O)c1nn(-c2ccc(Cl)cc2Cl)c(=N)c(C#N)c1C | i | 10.0 | i | i | i | -7.53*
O=C(NCCCN1CCCC1)c1ccc2c(c1)N(Cc1ccc(F)cc1)C(=O)c1ccccc1S2=O (stereo not drawn) | i | 23.9 | i | i | i | i
COc1ccc(-c2cc(C(=O)NNC(=S)NC(=O)c3c(-c4ccccc4)noc3C)[nH]n2)cc1 | i | -121.1 | i | i | i | i
O=S(=O)(c1ccc(Cl)cc1)N1CCN(Cc2c[nH]c3ccccc23)CC1 | i | 6.7 | -7.55* | i | i | i
COc1ccc(-c2n[nH]c(=S)n2-c2cc(OC)ccc2OC)cc1 | i | -69.2 | i | i | i | i
Cn1c(SC2C(=O)CC(C)(C)CC2=O)nnc1-c1ccco1 | i | 58.0 | i | i | i | i
CCC(O)(CCN1CCCCC1)c1ccccc1 (stereo not drawn) | i | 27.9 | -7.01* | i | i | i
CC1(C)Cc2ccccc2-c2nc(NCCCO)[nH]c(=O)c21 | i | 3.2 | i | i | i | i
CN(C(=O)c1cc(COc2ccc(F)cc2Cl)on1)C1CCCc2ccccc21 (stereo not drawn) | i | 27.9 | -7.19* | i | i | i
COc1ccccc1C1=NNC(=Nc2cccc(S(=O)(=O)N(C)C)c2)SC1 | i | 51.5 | i | i | i | -4.98*
O=C1CS/C(=N/N=C/c2c[nH]c3ccccc23)N1 | i | 38.3 | i | i | i | i
CCn1nc(CC(=O)Nc2ccc(-n3cnnn3)c(OC)c2)c2ccccc2c1=O | i | 6.8 | i | i | i | -5.23*
Cc1c(OC(=O)c2ccc([N+](=O)[O-])cc2)c2c(c[n+]1C)COC(C)(C)OC2 | i | 102.6* | i | i | i | i
COC(=O)Cn1ncn2c(cc3oc(C)cc32)c1=O | i | 66.2* | i | i | i | i
CCOc1ccccc1CNC(=O)C1CCN(C(=O)N2CC(C)Oc3ccc(C)cc32)CC1 (stereo not drawn) | i | 25.4 | i | i | i | i
Clc1cccc(-c2nnc(SCc3nc4ccccc4[nH]3)n2Cc2ccco2)c1 | i | 77.0* | i | i | i | i
CC(NS(=O)(=O)c1ccc(Br)cc1)C(=O)NC1CCCCCC1 (stereo not drawn) | i | 21.8 | i | i | i | i
COc1cc(C=O)ccc1OCCSc1ccc(Cl)cc1 | i | 4.4 | i | i | i | -5.38*

Bioassay records from PubChem.
